# Assay outcomes: PubChem, several laboratories
# KLF5 inh: inhibitors of KLF5 expression; DLD-1 KLF5 promoter-luciferase reporter, luminescence; inhibition, % at 5 µM; 290,000 tested, 0.23% active;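 active = inhibition above a per-plate limit of that plate's mean compound inhibition plus 3 SD, cut at about 60% in these data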;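 note: 0% = DMSO wells and 100% = LY294002 at 200 µM; higher means less KLF5 promoter-driven luciferase light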
# MT stabilizer: microtubule stabilizers in HeLa cells | 200,000 tested, 0.83% active | AID 2205 | % tubulin-high responders, % at 10 µM | HeLa tubulin immunostaining HCS, 24 h; share of cells brighter than vehicle mean+2SD;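 active = plate Z-score above 3 for both tubulin-high and condensed-nucleus cell shares, with cell loss under 80%, at 10 µM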;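 note: anti alpha tubulin signal scored within the nucleus-defined area of each cell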
# b-catenin transl: modulators of beta-catenin nuclear translocation; nuclear translocation activity, % at 5 µM; 190,000 tested, 0.3% active; HeLa beta-catenin nuclear translocation, immunofluorescence imaging;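 active = nuclear translocation activity above 50% at 5 µM, with a well cell count of 50 or more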;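 note: per-cell ratio of nuclear to cytoplasmic median beta-catenin stain intensity; plate controls were DMSO negative control for no effect and GSK-3 inhibitor IX positive control for full effect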
#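 Test system: HeLa cells, endogenous beta-catenin; Compound: single 5 µM dose plus 0.02–20 µM confirmation series; Times: compound exposure 24 h at 37°C; Signal: fluorescence imaging of beta-catenin antibody stain plus DAPI; Read-out: % activation, nuclear-to-cytoplasmic median beta-catenin signal ratio per cell.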
# Ba/F3 V617F tox: reduce viability of Ba/F3 cells dependent on JAK2V617F; 220,000 tested, 1.1% active; inhibition, % at 5.6 µM; AID 1446; Ba/F3 EpoR-JAK2V617F viability, ATP luminescence;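 active = inhibition above the campaign mean plus 3 SD over all tested compounds, cut at about 24% in these data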;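 note: cytokine-independent growth of Ba/F3 cells driven by EpoR plus mutant JAK2; 0% = DMSO-treated cells and 100% = JAK inhibitor I control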
# IEC-6 cytotox: kills IEC-6 intestinal cells in KLF5 counter-screen; IEC-6 cytotoxicity, luminescence viability; inhibition, % at 5 µM; 290,000 tested, 0.78% active; AID 1825; in the data active = inhibition above about 22%;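 note: 0% = plate median of test compound wells and 100% = cytotoxic reference compound wells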
# BaF3 tox: reduces parental Ba/F3 cell viability, JAK2V617F counter-screen. CellTiter-Glo ATP luminescence. inhibition, % at 5.6 µM. 220,000 tested, 1.1% active. AID 1486;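 active = inhibition above a per-campaign cutoff, the mean inhibition of all tested compounds plus 3 SD, cut at about 27% in these data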;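 note: 0% = DMSO wells and 100% = JAK Inhibitor I control wells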
# The depositor's hits bear a star; / = not tested or not shown. In the library only some 2.1% were active in any assay of this set; here they are far more common.
SMILES,KLF5 inh,MT stabilizer,b-catenin transl,Ba/F3 V617F tox,IEC-6 cytotox,BaF3 tox
Brc1ccccc1-c1nnc2sc(-c3ccc4c(c3)OCCO4)nn12,-11,38*,/,4,9,2
Cn1c(/C=C/c2ccccc2)nc2ccccc21,-58,3,-1,2,6,8
CCOC(=O)C[N+](C)(C)CCOC1CC2CCC1(C)C2(C)C (configuration not stated),18,1,2,15,0,30*
CC1(C)CC(NS(=O)(=O)c2ccc(Cl)cc2)CC(C)(C)N1,-6,/,/,/,-2,/
Cc1nn(C2CCS(=O)(=O)C2)c(Cl)c1/C=C/C(=O)OCC(N)=O (configuration not stated),-27,/,-1,-2,2,-1
COCCn1c(SCC(=O)N2CCCc3ccccc32)nc2c(c1=O)SC(C)C2 (configuration not stated),-26,4,0,-4,6,1
Cc1ccc(-c2cc(C(=O)N/N=C/C(Br)=C/c3ccccc3)n[nH]2)o1,-13,12*,5,-2,5,-4
O=S(=O)(c1ccc2nc(-c3ccccc3)[nH]c2c1)N1CCN(c2ccc(Cl)cc2)CC1,8,16*,-3,-6,4,1
CCN(CC)C(=O)c1ccc(Cn2cc([N+](=O)[O-])cn2)o1,-13,3,1,-4,-4,0
CCOc1ccc(S(=O)(=O)Oc2ccc3ccccc3c2)cc1,28,17*,1,0,3,2
CC(C)(C)NC(=O)NC(=O)CN1C(=O)NC(c2ccccc2)(c2ccccc2)C1=O,-30,/,/,/,-4,/
CC1C=CCC2C(=O)N(c3cc(Cl)ccc3O)C(=O)C12 (configuration not stated),-22,2,2,-3,0,-3
O=c1c2ccccc2c2c(O)nc(-c3ccccc3)n2n1Cc1ccccc1,2,1,-4,-3,-5,0
Cc1cc(C)cc(C(=O)N2CCN(c3ccccn3)CC2)c1,6,1,1,1,7,4
CCOc1ccc(NC(=O)CN(c2ccc([N+](=O)[O-])cc2)S(=O)(=O)c2ccccc2)cc1,3,14*,0,0,-3,8
COc1ccc(-n2c(C)cc(C(=O)CN3C(=O)C(=O)N(Cc4ccccc4)C3=O)c2C)cc1,-7,13*,6,-2,-4,1
CCn1c(O)c(N=NC(=O)CNC(=O)Cc2ccccc2)c2ccccc21,3,/,/,/,2,/
N=c1ccn(Cc2c(Cl)cccc2Cl)cc1,-26,/,1,75*,-8,63*
Cc1onc(-c2c(Cl)cccc2Cl)c1C(=O)Nc1ccc(Cl)cn1,4,/,-2,-4,2,5
COc1ccccc1CNC(=O)C1CC(c2cccc([N+](=O)[O-])c2)=NO1 (configuration not stated),0,48*,0,0,5,5
CC(C)C(=O)c1cn(CC(=O)NCc2ccco2)c2ccccc12,4,4,-4,2,3,3
Cc1ccc(CC(=O)NCc2ccc(F)cc2)cc1,20,25*,13,35*,50*,58*
C#CCn1cnc2c(oc3ccccc32)c1=O,-27,/,/,/,4,/
O=C(NC(=S)Nc1ccc(Cl)cn1)C(c1ccccc1)c1ccccc1,-1,36*,1,3,0,4
CCCOc1c(OC)cccc1C1CC(=O)Nc2cc3c(cc21)OCO3 (configuration not stated),-4,37*,-1,0,0,1
SMILES,KLF5 inh,MT stabilizer,b-catenin transl,Ba/F3 V617F tox,IEC-6 cytotox,BaF3 tox
CCc1nnc(NC(=O)CSc2nnc(COc3ccc(C)cc3)n2-c2ccccc2)s1,16,33*,0,7,4,6
COc1ccc(/C=C/CN2CCN(CC(C)C)C(CCO)C2)cc1 (configuration not stated),-28,3,1,1,6,6
Cc1ccc(Nc2nc(N)nc(CN3CCCCCC3)n2)c(C)c1,-17,3,1,5,-2,8
Cc1noc(C)c1COc1ccc(CC(=O)NCc2ccccc2)cc1,62,20*,29,72*,79*,73*
Fc1ccc(NC(=S)N2CCc3ccccc3C2)c(F)c1,-3,2,2,15,2,39*
CN(C)c1ccc(C(=O)c2ccccc2C(=O)O)cc1[N+](=O)[O-],-20,3,-1,3,-4,5
